Here are results for 3 molecules from ChEMBL document CHEMBL1147141, “Potent nonpeptide antagonists of the bradykinin B1 receptor: structure-activity relationship studies with novel diaminochroman carboxamides” (J Med Chem, 2007).

Series [1] relates to Oryctolagus cuniculus. Nature of the series: Antinociceptive effect in subcutaneously dosed New Zealand rabbit assessed as reversal of carrageenan-induced hyperalgesia administered 2 hrs after carrageenan challenge. In kind it is functional, organism-based. Summed up:
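Male New Zealand white rabbits (500-700 g), right hind paw injected with lambda carrageenan (3% in saline, 200 µL). Three punctate mechanical withdrawal readings were taken before and at 3 h post-carrageenan. Antagonist was given s.c. at 1 mL/kg, at 2 h (20% Captisol vehicle) or 2.5 h (PBS vehicle, peptide) post-carrageenan. Post minus pre threshold gave a difference score, converted to %MPE with the vehicle group as Emin and 0 as Emax. Analysed by one-factor ANOVA and Dunnett's test.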

Series [2] is described as follows: Volume of distribution at steady state in Sprague-Dawley rat at 1 mg/kg, iv. In kind it is ADME, organism-based. On the set-up: dose 1 mg/kg, route intravenous. The settings on record: in vivo, read-out: Vss. Summed up:
(§1)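 Male Sprague-Dawley rats (225-280 g) with femoral and jugular vein cannulae were fasted overnight. They received an i.v. bolus of 1 mg/kg in 100% DMSO, prepared on the dosing day, n = 3. Blood was drawn via jugular cannula over 6 or 8 h into heparin. Plasma was acetonitrile-precipitated and measured by LC-MS/MS (positive MRM). Parameters were noncompartmental and reported with SEM.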

A short description of series [3]: Oral bioavailability in Sprague-Dawley rat at 10 mg/kg, po. The settings on record: in vivo. Format: ADME, organism-based. Summed up:
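Male Sprague-Dawley rats (225-280 g), cannulated and fasted overnight, were dosed by oral gavage at 10 mg/kg in 1% Tween 80, 2% HPMC, prepared 24-48 h before dosing, n = 3. Jugular blood was sampled over 6 or 8 h. Plasma was analysed by LC-MS/MS and parameters derived noncompartmentally.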

Series [4] deals with T1, B1 bradykinin receptor (Rattus norvegicus, UniProt P97583).
T1 sequence (P97583 whole entry): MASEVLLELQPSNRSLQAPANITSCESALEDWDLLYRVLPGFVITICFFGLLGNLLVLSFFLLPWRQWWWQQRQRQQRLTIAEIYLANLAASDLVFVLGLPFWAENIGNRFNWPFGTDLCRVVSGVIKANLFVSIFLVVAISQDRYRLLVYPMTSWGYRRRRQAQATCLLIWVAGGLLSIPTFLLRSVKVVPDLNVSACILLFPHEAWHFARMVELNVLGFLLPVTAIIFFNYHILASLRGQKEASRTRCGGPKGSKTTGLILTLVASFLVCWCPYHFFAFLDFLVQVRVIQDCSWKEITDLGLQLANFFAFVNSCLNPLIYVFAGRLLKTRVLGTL
Put plainly: Antagonist activity at rat bradykinin B1 receptor. In kind it is functional.

The target in series [5] is T2, B1 bradykinin receptor (Oryctolagus cuniculus, UniProt P48748).
T2 sequence (P48748 whole entry): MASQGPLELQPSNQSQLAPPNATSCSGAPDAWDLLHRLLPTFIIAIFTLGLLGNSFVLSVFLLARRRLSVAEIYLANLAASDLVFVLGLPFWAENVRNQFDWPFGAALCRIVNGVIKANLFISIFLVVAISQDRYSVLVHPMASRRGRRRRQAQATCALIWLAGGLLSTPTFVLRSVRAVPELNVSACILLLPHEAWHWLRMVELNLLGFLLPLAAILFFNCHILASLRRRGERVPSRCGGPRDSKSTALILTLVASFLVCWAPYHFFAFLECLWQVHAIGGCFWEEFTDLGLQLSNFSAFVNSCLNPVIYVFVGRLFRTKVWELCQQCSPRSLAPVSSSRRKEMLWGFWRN
Nature of the series: Antagonist activity at rabbit bradykinin B1 receptor. In kind it is functional.

Series [6] can be described thus: Metabolic stability in rat liver microsomes. The settings on record: read-out: Stability. Format: ADME, Microsome. For orientation: Microsomes from liver hold many membrane-bound enzymes, among them those of drug oxidation.
Series [7] can be described thus: Clearance in Sprague-Dawley rat at 1 mg/kg, iv. Format: ADME, organism-based. On the set-up: dose 1 mg/kg, route intravenous. The settings on record: in vivo. Summed up: as §1
Series [8] is described as follows: Half life in Sprague-Dawley rat at 1 mg/kg, iv. In kind it is ADME, organism-based. On the set-up: dose 1 mg/kg, route intravenous. The settings on record: in vivo. The method, boiled down: as §1
For series [9], the system named is Oryctolagus cuniculus. Nature of the series: Reduction of DAK10-induced hypotension in subcutaneously dosed New Zealand rabbit blood pressure model. Format: functional, organism-based. Summed up: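 New Zealand white rabbits (2.0-3.0 kg, n = 1/dose) were given LPS 25 µg/kg i.v. 5 h before the study to induce B1 receptors. Under anesthesia, both carotids were catheterized to record mean arterial pressure and to give DAK. Baseline was set by two i.v. bolus injections of 1 µg DAK. Antagonist was then given s.c. (1, 2, 4, 10 or 20 mpk). At 30 and 75 min, blood was drawn for plasma levels and the DAK response was re-measured, expressed as % hypotensive response.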

Series [10] is described as follows: Metabolic stability in human liver microsomes. In kind it is ADME, Microsome. To be noted: read-out: Stability.
Series [11] in a line: Oral bioavailability in Sprague-Dawley rat at 3 mg/kg, po. In kind it is ADME, organism-based. The settings on record: in vivo.
In series [12] the target is T3, B1 bradykinin receptor (Homo sapiens, UniProt P46663).
T3 sequence (P46663 whole entry): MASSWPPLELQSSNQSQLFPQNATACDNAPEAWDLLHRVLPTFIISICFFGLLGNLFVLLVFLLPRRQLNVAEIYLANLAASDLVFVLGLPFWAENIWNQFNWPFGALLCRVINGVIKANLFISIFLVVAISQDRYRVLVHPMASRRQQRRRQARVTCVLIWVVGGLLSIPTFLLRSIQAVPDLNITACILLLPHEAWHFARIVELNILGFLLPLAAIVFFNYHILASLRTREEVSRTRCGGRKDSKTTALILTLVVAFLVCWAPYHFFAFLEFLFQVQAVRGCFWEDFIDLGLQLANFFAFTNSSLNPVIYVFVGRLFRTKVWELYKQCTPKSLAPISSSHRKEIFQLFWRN
Put plainly: Antagonist activity at human bradykinin B1 receptor expressed in CHOD cells assessed as effect on DAK-induced calcium flux. In kind it is functional, cell-based.

The target of series [13] is T3, B1 bradykinin receptor. Put plainly: Displacement of [3H]DAK from human bradykinin B1 receptor expressed in CHOD cells. In kind it is cell-based.

For the molecule `O=C(C[C@@H](NS(=O)(=O)c1cccc(C(F)(F)F)c1)c1ccc(F)cc1)N[C@@H]1CCOc2cc(CN3CCCCC3)ccc21`, the Activity entry in the series with Oryctolagus cuniculus [1] and with Oryctolagus cuniculus [9] was “Dose-dependent effect” each time. Besides, in series [2], the Vd came out at 4.64 L/kg. The bioavailability (commonly dose-corrected exposure relative to a reference, in per cent) in [3] worked out at 13%. For the same molecule, at B1 bradykinin receptor [4], the Ki (as a rule, the equilibrium dissociation constant of an inhibitor or competing ligand from its target) was 0.127 µM (antagonist). Further, on B1 bradykinin receptor [5], the IC50 (usually the midpoint of a concentration-inhibition curve) was 0.0104 µM (antagonist). Also, in series [6], the microsomal CLint came to 216 µL/min/mg. The clearance (as a rule, the volume of plasma or blood freed of the substance per unit of time) in series [7] is 24.8 mL/min/kg. In series [8], the half-life (as a rule, how long it takes for the measured level to halve) is 2.5 h.

`O=C(C[C@@H](NS(=O)(=O)c1ccc2ccccc2c1)c1ccccc1)N[C@@H]1CCOc2cc(CN3CCCCC3)ccc21`: the microsomal CLint was found to be 688 µL/min/mg in series [10] and 390 µL/min/mg in series [6]. The bioavailability in series [11] is 4%. The molecule further came in with a clearance in [7] of 84.1 mL/min/kg.

For the molecule `COCCNCc1ccc2c(c1)OCC[C@H]2NC(=O)C[C@@H](NS(=O)(=O)c1cccc(C(F)(F)F)c1)c1ccc(F)cc1`, the values for the microsomal CLint in [10] and in [6] were 310 µL/min/mg and 265 µL/min/mg, respectively. In addition, the results for the IC50 at B1 bradykinin receptor [12] and on B1 bradykinin receptor [5] were 0.0174 µM (antagonist) and 1.68 µM (antagonist), respectively. The Vd in [2] worked out at 8.09 L/kg. This molecule also came in with a bioavailability in series [3] of 49%. Moreover, the inhibition constant (Ki) on B1 bradykinin receptor [4] is 0.208 µM (antagonist); at B1 bradykinin receptor [13] it was 0.014 µM (antagonist). The clearance in series [7] was found to be 39.4 mL/min/kg. In series [8], this molecule gave a half-life of 3.4 h.
